# Screens as filed in PubChem BioAssay.
# In the library only some 4.2% were active in any assay of this set; here they are far more common.
# Rad51 HR inh: blocks human Rad51 in homologous recombination | AID 1385 | Q06609 | hRad51 DNA strand exchange, fluorescence dequenching | inhibition, % at 10 µM | hit rate 0.085% among 200,000;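 active means inhibition above 40% at the single screening dose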;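 further: 0% = DMSO control wells and 100% = blanks with heterologous ssDNA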
# Target sequence (Q06609 whole entry, looked up): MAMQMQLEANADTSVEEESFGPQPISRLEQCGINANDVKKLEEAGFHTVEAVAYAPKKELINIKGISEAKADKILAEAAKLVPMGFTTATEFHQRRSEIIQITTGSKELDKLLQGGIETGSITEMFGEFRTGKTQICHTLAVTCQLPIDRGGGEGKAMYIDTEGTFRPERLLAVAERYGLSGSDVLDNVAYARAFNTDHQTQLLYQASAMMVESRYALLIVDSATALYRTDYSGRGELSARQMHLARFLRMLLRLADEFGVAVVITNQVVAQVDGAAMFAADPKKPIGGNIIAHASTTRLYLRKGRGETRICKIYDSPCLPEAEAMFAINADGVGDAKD
#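 System: human Rad51 nucleoprotein filaments preassembled on unlabelled ssDNA. Reagent: labelled 47-mer dsDNA for strand exchange. Schedule: 30-min compound preincubation and 15-min exchange, both room temperature. Measured by: FRET fluorescence dequenching, excitation 485 nm, emission 520 nm. Read-out: Fluorescence-based percent inhibition, control- and blank-normalised. Benchmarks: plate controls and plate blanks.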
# Autophagy mod: alters autophagy in cells; AID 463193; MEF GFP-LC3 puncta imaging; test concentration mostly 10 µM; hit rate 0.98% among 190,000; calls only at 10 µM (by protocol);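 active means percentage of spot-positive cells more than 3 SD above its plate mean, without a fluorescence outlier flag or 80% toxicity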;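 further: spot-positive cell cutoff set from DMSO-treated cells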
# Ins promoter up: MIN6 insulin promoter up-regulation; AID 1625; MIN6 insulin promoter-GFP reporter, high-content imaging; stronger effect = higher value; z-score at 5 µM; hit rate 0.3% among 190,000;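 active means z-score above 3 at 5 µM with at least 500 cells counted in the well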
# Cl transport mod: modulates chloride dependent transport by human KCC2 | KCC2 cells, thallium flux FluoZin-2 fluorescence | B-score of Tl+ flux slope (higher = more flux/activation; lower = inhibition) at 10 µM | Q9H2X9 | hit rate 2.2% among 190,000;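 active means thallium flux slope and its plate-corrected score both differing from the plate sample mean at a set confidence after two filtering rounds, in either direction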;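 further: slope of fluorescence scaled to starting intensity during 10 to 20 s after thallium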
# SKKanGAS inh: blocks kanamycin growth of S. pyogenes SKKanGAS strain; inhibition, % at 7.5 µM; AID 1662; BacTiter-Glo, 6 h; hit rate 1.3% among 300,000;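 active means mean replicate score, as percent of positive control median, at least 50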;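 further: strain carries kanamycin resistance gene driven by streptokinase promoter and grows in 40 µg/ml kanamycin; loss of luminescence reflects streptokinase promoter inhibition or plain growth inhibition; 0% = median of DMSO wells and 100% = positive control at its reference dose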
# WT yeast gro inh: growth inhibition of WT yeast, mitochondrial fusion screen; inhibition, % at 10 µM; mitochondrial fusion phenotypic screen, WT strain; AID 1362; hit rate 2.1% among 190,000; in the data active means inhibition above about 58%; tested in S. cerevisiae
# * = called active by the depositor; i = inactive; nt = no result given; + = active, no number.
SMILES,Rad51 HR inh,Autophagy mod,Ins promoter up,Cl transport mod,SKKanGAS inh,WT yeast gro inh
CN(C)c1ccc(/C=N/NC(=O)c2ccc3c(c2)OCO3)cc1,nt,nt,nt,nt,-1,nt
CCOC(=O)c1c(C)[nH]c(=S)c(C#N)c1-c1ccc(Cl)cc1,10,i,-0.11,11*,17,-5
O=C(Cc1ccc(Cl)cc1)NNC(=S)NC(=O)c1cccnc1,-65,i,0,0.14,14,7
Cc1ccc(N/C(N)=N/c2nc(CSc3ccc(C)cc3)cc(=O)[nH]2)cc1,nt,i,-1.9,-0.42,nt,9
C/C(=N\NC(=O)c1cccc(Br)c1)c1ccccn1,nt,nt,nt,nt,110*,nt
COc1cccc(C2CC(c3cccs3)=NN2C(=O)CSc2nc3c(cnn3-c3ccc(F)cc3)c(=O)[nH]2)c1OC (centres undefined),1,i,-0.01,-1.9,57*,12
N#Cc1ccccc1Cn1cc(/C=N/Nc2ccc([N+](=O)[O-])cn2)c2ccccc21,-85,i,nt,1.3,12,9
Nc1cc(=O)[nH]c(SCc2csc(-c3ccccc3)n2)n1,nt,i,-0.17,-4.2,-3,3
Cc1cc(/C=N/n2cnnc2)c(C)n1-c1ccc(OCc2ccc(Cl)cc2Cl)cc1,nt,i,nt,0.9,122*,80
Cc1ccc(S(=O)(=O)N2CCN(C(=O)C3CSC4(C)CCC(=O)N34)CC2)cc1C (centres undefined),nt,nt,nt,nt,0,nt
COc1cc(-c2nnc(SCc3ccccc3Cl)o2)cc(OC)c1OC,nt,i,-0.68,-0.054,15,56
Cc1ccc(S(=O)(=O)NC(=O)c2ccc(-c3ccc(-c4ccccc4)cc3)o2)c(C)c1,-8,i,-0.39,-2.9,25,26
CCC1CCCCN1S(=O)(=O)c1ccc(NC(=O)c2cccs2)cc1 (centres undefined),-2,i,-0.83,0.019,2,20
CC(=C/c1ccc(C(C)C)cc1)/C=N/NC(=O)CSc1ccccn1,1,i,nt,0.16,68*,50
CC(C)(C)NS(=O)(=O)c1ccc(Oc2ncc(C(F)(F)F)cc2Cl)cc1,-13,i,0.05,nt,4,0
C#Cc1ccc([C@@H]2C=C(C(=O)N3CCN(Cc4ccccc4)CC3)O[C@H](OCC)[C@H]2CCCO)cc1,5,i,nt,-3.8*,9,24
CC(C)c1ccc(NC2CCCN(C(=O)c3cccs3)C2)cc1 (centres undefined),nt,nt,nt,nt,-1,nt
CCN(C(=S)NC(=O)C1CC1)c1ccccc1,nt,nt,nt,nt,22,nt
Cc1ccc(C)c(S(=O)(=O)NC(Cc2c[nH]c3ccccc23)C(=O)O)c1 (centres undefined),2,i,-0.19,0.057,-17,-15
CCCCCC/C(=N/O)c1ccccn1,7,nt,-0.3,0.071,94*,2
Cc1ccc(NC(=O)CCn2c(=O)oc3ccccc32)cc1,1,i,0.58,nt,1,-16
C=CCNC(=O)C1CCN(S(=O)(=O)c2ccc(Br)cc2)CC1,7,i,3.1*,nt,2,4
COc1ccccc1/C=C/CN1CCCC(CO)(Cc2cccc(Cl)c2)C1 (centres undefined),nt,i,0.31,0.0047,-9,65*
CC(Sc1nc2sc3c(c2c(=O)n1-c1ccccc1)CCCC3)C(=O)O (centres undefined),-2,nt,0.01,0.015,12,nt
CC(Sc1nc2ccccc2n1C)C(=O)NC(c1ccccc1)c1ccccc1 (centres undefined),2,i,nt,0.16,-7,59*
SMILES,Rad51 HR inh,Autophagy mod,Ins promoter up,Cl transport mod,SKKanGAS inh,WT yeast gro inh
O=C1N=c2ccccc2=C1c1sc(=S)n(NC(=O)c2ccccc2)c1O,11,nt,nt,0.48,-1,nt
Cc1ccc(-n2ncc(C(=O)Nc3cc(Cl)ccc3Cl)c2C2CCNCC2)cc1,15,+,0.1,-0.64,6,5
N=C1SCC(=O)N1c1ncc(Cc2ccc(F)cc2)s1,10,i,nt,nt,74*,56
CC(C)C(C)NC(=O)CN1C(=O)NC(c2ccccc2)(c2ccccc2)C1=O (centres undefined),nt,nt,nt,nt,1,nt
N[C@@H](C(=O)N[C@@H]1C(=O)N2C(C(=O)O)=C(Cl)CS[C@H]12)c1ccccc1,-7,i,nt,-2.9,105*,-9
Oc1ccccc1CN(Cc1ccco1)CC(O)COCc1ccc(Cl)cc1 (centres undefined),nt,i,-0.55,-0.2,8,68*
CCCCn1c(O)c(N=NC(=O)c2ccncc2)c2cc(Br)ccc21,3,i,-0.35,0.54,83*,-6
Cc1cc(C)n(-c2cccc(Cl)c2)c(=O)c1C#N,0,+,0.76,0.91,4,4
CCOC(=O)C1=C(C)N=c2s/c(=C/c3ccc(OCC(=O)O)c(OC)c3)c(=O)n2C1c1ccc(Cl)cc1 (centres undefined),nt,nt,nt,nt,52*,nt
CC(Oc1ccc(Cl)cc1Cl)C(=O)Nc1ccc(S(=O)(=O)Nc2cnc3ccccc3n2)cc1 (centres undefined),3,i,1.5,-0.67,80*,9
O=C(NC(=S)Nc1ccc(S(=O)(=O)NC2CCCCC2)cc1)c1cccs1,-5,i,1.3,2,31,64*
O=C(O)CCC(=O)Nc1cc(C(F)(F)F)cc(C(F)(F)F)c1,17,nt,-0.53,nt,1,nt
COc1ccc(NC(=O)CSCC(=O)N(C)CCOc2ccc(Cl)cc2)cc1,nt,nt,nt,nt,-3,nt
CC(C)c1ccccc1NC(=S)NC(C)c1ccccc1 (centres undefined),-3,i,-1.1,0.1,-10,60*
COCCSc1nnc(NC(=O)c2ccc(OC)c([N+](=O)[O-])c2)s1,-35,i,1.1,-0.066,8,0
CC(C)CC(C(=O)NC1CCCC1)N(Cc1ccc2c(c1)OCO2)C(=O)c1snc(C(N)=O)c1N (centres undefined),0,i,-0.59,-0.48,-7,-6
CCCN(C(=O)COC(=O)c1[nH]c(C)c(C(=O)OC)c1C)c1c(N)n(Cc2ccccc2)c(=O)[nH]c1=O,nt,nt,nt,nt,5,nt
Cc1cccc(Nc2nc(N)c([N+](=O)[O-])c(N3CCCC(C)C3)n2)c1 (centres undefined),2,i,-2,-0.66,22,93*
CCCCn1c(CN2CCN(c3cccc(Cl)c3)CC2)nc2c1c(=O)[nH]c(=O)n2C,-11,+,-0.35,0.015,14,11
O=c1[nH]c2cc(Cl)ccc2n1-c1ccccc1,-13,i,0.89,-1.4,-8,-25
C=CCNC(=O)c1cc(-c2ccncc2)nc2c(C)cc(C)cc12,nt,nt,nt,nt,-9,nt
Cc1ccccc1-n1nc(C(=O)c2cccs2)cc(-c2nc3ccccc3[nH]2)c1=N,-3,+,-0.31,0.09,86*,-12
Cn1c(SCC(=O)Nc2ccc3[nH]c(=O)[nH]c3c2)nnc1-c1ccc(F)cc1,5,nt,0.17,0.19,-5,nt
Cc1ccnc(Nc2nc(-c3c(C)nc4sccn34)cs2)c1,-4,i,-0.09,-0.26,5,81*
COc1ccc(-n2nc(C(=O)NCC(=O)NCc3ccc(F)cc3)c3ccccc3c2=O)cc1,nt,nt,nt,nt,-1,nt
CC(=O)O[C@H]1C[C@@]2(C)[C@@H](C[C@@H](O)[C@H]3[C@@]4(C)CC[C@@H](O)[C@@H](C)[C@@H]4CC[C@@]32C)/C1=C(\CCC=C(C)C)C(=O)O,nt,nt,nt,nt,109*,nt
COc1ccc(/C=N/NC(=O)Cc2csc(Nc3cccc(C(F)(F)F)c3)n2)cc1C,3,i,-0.45,0.47,77*,26
